The text below walks through data of ChEMBL document CHEMBL1938272 (Bioorg Med Chem, 2012).

Broadly, the IC50 is the concentration that gives 50% inhibition. The low end stands for greater potency, the high end for weaker potency.

In series [1] the target is T1, Aromatase (Homo sapiens, UniProt P11511).
T1 sequence (P11511 whole entry): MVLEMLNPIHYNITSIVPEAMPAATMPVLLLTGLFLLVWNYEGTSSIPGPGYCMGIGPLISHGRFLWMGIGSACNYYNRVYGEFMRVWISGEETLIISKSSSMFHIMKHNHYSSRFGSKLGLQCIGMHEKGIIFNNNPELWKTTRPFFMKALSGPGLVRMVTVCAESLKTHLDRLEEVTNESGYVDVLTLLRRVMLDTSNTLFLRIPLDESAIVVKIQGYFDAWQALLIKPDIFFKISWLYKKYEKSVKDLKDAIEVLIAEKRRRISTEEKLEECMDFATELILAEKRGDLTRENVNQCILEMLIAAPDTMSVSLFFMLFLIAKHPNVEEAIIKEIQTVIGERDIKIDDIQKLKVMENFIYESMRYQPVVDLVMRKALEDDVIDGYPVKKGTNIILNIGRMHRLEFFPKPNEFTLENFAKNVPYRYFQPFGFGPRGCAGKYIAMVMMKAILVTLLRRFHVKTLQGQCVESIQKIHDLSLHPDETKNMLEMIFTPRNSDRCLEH

For another series, the system named is HEK293. As to the kind of experiment: Inhibition of TNFalpha-activated NF-kappaB expressed in HEK293 cells at 50 uM by luciferase reporter gene assay. It counts as cell-based. In general terms: Reporter assays use an easily measured gene product as a stand-in for the process of interest.
Series [2] has as its target T1, Aromatase. In words: Ratio of trans-resveratrol IC50 to compound IC50 for human aromatase.
The next series has as its system RAW264.7. As to the kind of experiment: Antiinflammatory activity in mouse RAW264.7 cells assessed as inhibition of LPS-induced NO production at 40 uM preincubated for 30 mins before LPS challenge by Griess method. A general note: The Griess reaction detects nitrite, a stable product of nitric oxide.
Series [3] has as its system Radical scavenging activity. In words: Antioxidant activity assessed as DPPH free radical scavenging activity at 400 uM after 30 mins by spectrophotometry. It counts as functional. A general note: Loss of DPPH colour is used to gauge radical scavenging.
The target of series [4] is NAD(P)H dehydrogenase [quinone] 1 (Mus musculus) (UniProt Q64669). As to the kind of experiment: Induction of QR1-mediated cytoprotective activity in mouse Hepa-1c1c7 cells at 50 uM assessed as cell survival. It counts as cell-based.
NAD(P)H dehydrogenase [quinone] 1 (Mus musculus), sequence (Q64669 whole entry): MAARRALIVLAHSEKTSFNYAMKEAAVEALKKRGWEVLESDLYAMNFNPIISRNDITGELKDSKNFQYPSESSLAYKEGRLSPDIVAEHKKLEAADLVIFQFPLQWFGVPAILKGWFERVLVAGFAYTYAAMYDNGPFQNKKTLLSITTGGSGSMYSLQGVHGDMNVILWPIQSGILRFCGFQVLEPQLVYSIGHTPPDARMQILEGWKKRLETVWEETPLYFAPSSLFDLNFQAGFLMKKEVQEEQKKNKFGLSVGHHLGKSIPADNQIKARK
The target in series [5] is T1, Aromatase. The note with it: 2 h, read-out: Imax.
The target of series [6] is NAD(P)H dehydrogenase [quinone] 1 (Mus musculus) (UniProt Q64669). As to the kind of experiment: Induction of QR1-mediated cytoprotective activity in mouse BPrc1 cells at 50 uM assessed as cell survival. It counts as cell-based.
For series [7] the target is unchanged. In words: Induction of QR1-mediated cytoprotective activity in mouse TAOc1 mutant Hepa cells at 50 uM assessed as cell survival. It counts as cell-based.
Series [8] has the same target. In words: Induction of QR1 activity in mouse Hepa-1c1c7 cells using MTT as substrate by spectrophotometry. It counts as cell-based. The procedure, abridged:
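Mouse hepatoma Hepa 1c1c7 cells were incubated with compound, then permeabilised with digitonin. QR1 activity was read as MTT reduction to formazan at 595 nm, with crystal violet total protein run in parallel. Induction ratio is activity versus control; CD is the concentration doubling activity, derived only when the ratio is above 2.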

On to `c1cc(-c2nsc(-c3ccncc3)n2)ccn1`, for which, on Aromatase [1], half-maximal inhibition (IC50) was put at 0.8 µM. Besides, the results for the inhibition (in the series on HEK293; in [3]) were 7.2% and -35.6%, respectively. Further, at Aromatase [2], the “Ratio IC50” value was 30. The inhibition at 40 µM with RAW264.7 worked out at 0.9%. Also, the Survival in series [4] amounted to 86.6%. In addition, on Aromatase [5], the inhibition at 50 µM is 98%.
At Aromatase [1], `c1cncc(-c2nsc(-c3cccnc3)n2)c1` yielded an IC50 of 0.2 µM. Besides, the inhibition in the series on HEK293 turned out to be 30.9%. The Survival amounted to 87.8% in series [6], 71.6% in series [7] and 73.5% in series [4]. Besides, at Aromatase [2], the Ratio IC50 came to 125. In addition, the inhibition at 40 µM in the series with RAW264.7 worked out at 1.3%. In series [8], the CD is 53.1 µM. The inhibition at 50 µM on Aromatase [5] was found to be 97.2%.
